Assays:
Rattus norvegicus [1] = experiment: Analgesic activity in rat spinal nerve ligation neuropathic pain model assessed as reversal of allodynia at 30 mg/kg, po measured at 24 hrs relative to control; format: functional
Method in brief: (§1)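 Rat spinal nerve ligation model. Seven days after surgery, rats received a single oral dose (3, 10 or 30 mg/kg) of test agent or vehicle. Tactile allodynia was scored at 2, 4, 8 and 24 h post-dose with calibrated von Frey filaments using an up-down paradigm. Threshold is the force giving a 50% withdrawal rate. %MPE = (post-compound − post-SNL)/(pre-SNL − post-SNL) × 100, where 100% is full reversal.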

[2] = target: Cannabinoid receptor 2 (Homo sapiens) (UniProt P34972); experiment: Binding affinity to CB2 receptor (unknown origin) at 25 uM relative to control
Chain of Cannabinoid receptor 2 (Homo sapiens) (P34972 whole entry): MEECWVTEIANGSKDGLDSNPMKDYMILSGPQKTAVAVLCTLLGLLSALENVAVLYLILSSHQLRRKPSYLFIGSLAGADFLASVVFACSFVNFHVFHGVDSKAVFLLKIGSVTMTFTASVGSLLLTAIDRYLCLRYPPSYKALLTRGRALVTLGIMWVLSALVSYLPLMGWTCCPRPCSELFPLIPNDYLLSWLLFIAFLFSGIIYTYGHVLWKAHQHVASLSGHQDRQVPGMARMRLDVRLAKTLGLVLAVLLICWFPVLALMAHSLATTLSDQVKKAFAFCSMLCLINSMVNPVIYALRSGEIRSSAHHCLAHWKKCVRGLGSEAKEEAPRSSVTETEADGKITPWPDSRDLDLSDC

hERG (KCNH2) = hERG (KCNH2) (Homo sapiens, UniProt Q12809); experiment: Displacement of [35S]-MK0499 from human ERG expressed in HEK293 cell membranes at 10 uM after 2 hrs by liquid scintillation counting analysis relative to control; settings: membranes of HEK293 cells that express human ERG, probe [35S]-MK0499
Chain of hERG (KCNH2) (Q12809 whole entry): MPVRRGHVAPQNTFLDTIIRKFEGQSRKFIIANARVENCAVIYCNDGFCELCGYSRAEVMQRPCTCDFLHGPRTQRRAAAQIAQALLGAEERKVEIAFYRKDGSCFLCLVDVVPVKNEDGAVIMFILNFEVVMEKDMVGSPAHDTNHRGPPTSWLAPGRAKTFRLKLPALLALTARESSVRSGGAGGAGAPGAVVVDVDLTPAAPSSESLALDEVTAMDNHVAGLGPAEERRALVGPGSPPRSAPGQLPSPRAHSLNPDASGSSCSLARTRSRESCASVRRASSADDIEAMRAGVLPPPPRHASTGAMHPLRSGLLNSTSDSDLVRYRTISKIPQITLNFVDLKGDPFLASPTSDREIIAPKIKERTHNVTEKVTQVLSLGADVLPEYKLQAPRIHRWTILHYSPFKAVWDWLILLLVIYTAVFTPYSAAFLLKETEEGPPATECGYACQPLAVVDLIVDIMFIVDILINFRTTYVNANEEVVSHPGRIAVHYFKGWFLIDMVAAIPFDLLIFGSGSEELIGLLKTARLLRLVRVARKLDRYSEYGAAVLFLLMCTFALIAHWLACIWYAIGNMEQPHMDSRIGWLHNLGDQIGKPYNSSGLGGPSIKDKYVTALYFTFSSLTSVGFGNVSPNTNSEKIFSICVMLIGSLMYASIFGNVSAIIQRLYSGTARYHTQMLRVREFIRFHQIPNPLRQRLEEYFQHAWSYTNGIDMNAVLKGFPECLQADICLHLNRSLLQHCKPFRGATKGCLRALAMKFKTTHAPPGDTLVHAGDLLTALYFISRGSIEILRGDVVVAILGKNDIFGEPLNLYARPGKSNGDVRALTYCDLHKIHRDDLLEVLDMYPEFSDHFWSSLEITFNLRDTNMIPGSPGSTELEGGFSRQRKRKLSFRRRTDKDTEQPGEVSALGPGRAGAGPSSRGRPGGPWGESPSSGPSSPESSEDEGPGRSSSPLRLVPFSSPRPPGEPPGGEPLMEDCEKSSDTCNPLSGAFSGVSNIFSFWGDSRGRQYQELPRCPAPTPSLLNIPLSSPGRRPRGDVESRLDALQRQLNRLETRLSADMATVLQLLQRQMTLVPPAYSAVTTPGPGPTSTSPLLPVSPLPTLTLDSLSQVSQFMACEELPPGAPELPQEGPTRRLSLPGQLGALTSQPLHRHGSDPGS
Method in brief: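 hERG binding assay measuring displacement of 35S-labelled MK-0499, a known hERG blocker.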

Rattus norvegicus [3] = experiment: Analgesic activity in po dosed rat spinal nerve ligation neuropathic pain model assessed as reversal of allodynia measured after 4 hrs; format: functional, organism-based; method in brief: as §1
Rattus norvegicus [4] = experiment: Neurotoxicity in rat assessed as motor impairment at 30 to 100 mg/kg, po after 2 to 4 hrs by rotarod test; format: toxicity, organism-based; set-up: route oral; settings: in vivo
Method in brief: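 Rats were trained on a rotarod for 3 min at 10 rpm, then given a single oral dose of test agent or vehicle and tested at 2 and 4 h post-dose. During testing the rod ran at 10 rpm for 60 s, then accelerated to 60 rpm. Time to fall after the start of acceleration was recorded. Impairment was defined as >20% reduction in latency.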

[5] = target: T1, Prostaglandin E2 receptor EP1 subtype (Homo sapiens) (UniProt P34995); experiment: Binding affinity to prostaglandin receptor EP1 (unknown origin) at 25 uM relative to control
T1 sequence (whole entry): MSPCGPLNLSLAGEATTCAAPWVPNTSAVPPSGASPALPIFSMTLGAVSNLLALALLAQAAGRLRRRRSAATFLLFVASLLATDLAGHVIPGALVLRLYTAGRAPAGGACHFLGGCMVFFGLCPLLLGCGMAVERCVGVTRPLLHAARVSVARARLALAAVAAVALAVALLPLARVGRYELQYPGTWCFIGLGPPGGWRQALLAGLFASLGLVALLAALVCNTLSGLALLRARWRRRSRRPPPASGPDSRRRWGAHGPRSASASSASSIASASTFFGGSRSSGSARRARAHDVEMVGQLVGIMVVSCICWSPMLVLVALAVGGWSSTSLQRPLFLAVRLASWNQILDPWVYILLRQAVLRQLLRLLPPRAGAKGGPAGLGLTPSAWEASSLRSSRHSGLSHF

[6] = target: T2, Sodium channel protein type 9 subunit alpha (Homo sapiens, UniProt Q15858); experiment: Binding affinity to resting state of human NaV1.7 channel by whole-cell patch clamp assay
Method in brief: (§2)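 Manual whole-cell voltage clamp measuring block of resting and inactivated channel states at room temperature. Data acquired at 50 kHz, filtered at 10 kHz. Bath: 40 mM NaCl, 120 mM NMDG-Cl, 1 mM KCl, 2.7 mM CaCl2, 0.5 mM MgCl2, 10 mM NMDG-HEPES, pH 7.4.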
Target sequence in this assay (Q15858 whole entry, looked up): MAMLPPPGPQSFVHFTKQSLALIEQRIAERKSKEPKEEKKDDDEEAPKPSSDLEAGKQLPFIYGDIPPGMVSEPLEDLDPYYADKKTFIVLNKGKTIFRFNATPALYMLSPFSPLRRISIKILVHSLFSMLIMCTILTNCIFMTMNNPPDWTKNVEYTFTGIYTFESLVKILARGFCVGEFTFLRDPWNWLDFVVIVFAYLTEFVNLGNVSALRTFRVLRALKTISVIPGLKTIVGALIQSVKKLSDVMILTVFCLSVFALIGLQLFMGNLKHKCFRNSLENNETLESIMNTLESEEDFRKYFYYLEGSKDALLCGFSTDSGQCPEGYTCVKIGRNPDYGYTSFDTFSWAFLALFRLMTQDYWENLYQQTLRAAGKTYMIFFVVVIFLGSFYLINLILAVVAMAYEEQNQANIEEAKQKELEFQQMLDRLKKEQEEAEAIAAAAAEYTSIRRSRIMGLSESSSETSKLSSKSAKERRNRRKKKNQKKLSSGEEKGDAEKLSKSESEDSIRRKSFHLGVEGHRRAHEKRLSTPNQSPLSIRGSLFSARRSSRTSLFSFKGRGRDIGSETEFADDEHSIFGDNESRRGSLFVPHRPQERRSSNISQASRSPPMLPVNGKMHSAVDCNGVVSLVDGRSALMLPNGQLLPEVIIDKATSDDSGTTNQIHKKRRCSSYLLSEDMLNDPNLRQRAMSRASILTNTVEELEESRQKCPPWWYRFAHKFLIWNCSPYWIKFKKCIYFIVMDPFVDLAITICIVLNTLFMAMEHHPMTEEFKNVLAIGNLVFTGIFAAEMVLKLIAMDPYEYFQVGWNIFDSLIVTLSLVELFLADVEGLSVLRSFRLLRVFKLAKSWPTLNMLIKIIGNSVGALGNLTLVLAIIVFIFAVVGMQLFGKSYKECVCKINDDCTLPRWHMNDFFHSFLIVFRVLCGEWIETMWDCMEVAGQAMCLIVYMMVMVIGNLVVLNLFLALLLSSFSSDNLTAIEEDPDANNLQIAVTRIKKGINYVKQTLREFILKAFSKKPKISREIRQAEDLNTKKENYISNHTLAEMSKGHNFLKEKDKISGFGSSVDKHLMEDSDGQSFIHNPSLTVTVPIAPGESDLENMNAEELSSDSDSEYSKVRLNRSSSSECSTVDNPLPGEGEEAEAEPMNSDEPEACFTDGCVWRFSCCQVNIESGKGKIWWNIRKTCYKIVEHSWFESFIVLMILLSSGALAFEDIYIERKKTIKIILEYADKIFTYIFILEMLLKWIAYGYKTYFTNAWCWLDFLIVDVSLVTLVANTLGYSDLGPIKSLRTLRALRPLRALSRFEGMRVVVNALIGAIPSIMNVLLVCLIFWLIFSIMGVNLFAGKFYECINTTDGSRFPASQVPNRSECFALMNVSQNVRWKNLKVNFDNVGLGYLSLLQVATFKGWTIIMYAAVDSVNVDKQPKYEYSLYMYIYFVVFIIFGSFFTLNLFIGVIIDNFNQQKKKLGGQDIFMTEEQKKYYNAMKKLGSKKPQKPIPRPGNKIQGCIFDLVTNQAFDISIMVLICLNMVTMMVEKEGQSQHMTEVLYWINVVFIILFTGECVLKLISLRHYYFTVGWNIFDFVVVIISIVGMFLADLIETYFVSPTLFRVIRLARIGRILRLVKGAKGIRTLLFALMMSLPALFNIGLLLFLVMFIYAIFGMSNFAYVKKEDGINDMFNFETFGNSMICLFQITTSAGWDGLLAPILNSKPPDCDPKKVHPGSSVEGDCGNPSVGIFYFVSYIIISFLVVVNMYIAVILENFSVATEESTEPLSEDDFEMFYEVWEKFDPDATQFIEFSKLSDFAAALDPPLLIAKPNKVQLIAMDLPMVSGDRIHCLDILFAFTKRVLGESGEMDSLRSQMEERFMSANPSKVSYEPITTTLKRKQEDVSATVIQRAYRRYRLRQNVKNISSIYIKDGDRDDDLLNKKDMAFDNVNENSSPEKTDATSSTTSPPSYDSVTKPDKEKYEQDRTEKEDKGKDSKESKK

[7] = Oral bioavailability in Sprague-Dawley rat at 3 mg/kg; format: ADME, organism-based; settings: in vivo
Method in brief: (§3)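 Fasted male Sprague–Dawley rats (n = 3 per route) were dosed with 1.5 mg/mL solutions in PEG300/water or DMSO/PEG300/water, either 1.0 mg/kg iv via femoral-vein cannula or 3.0 mg/kg by oral gavage. Blood was sampled at 5 min (iv only), 15 and 30 min, and 1, 2, 4, 6 and 8 h. Plasma levels were measured by LC–MS/MS after acetonitrile protein precipitation.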

Rattus norvegicus [8] = experiment: Analgesic activity in rat spinal nerve ligation neuropathic pain model assessed as reversal of allodynia at 10 mg/kg, po measured at 24 hrs relative to control; format: functional; method in brief: as §1
[9] = Plasma clearance in Sprague-Dawley rat at 3 mg/kg, po and 1 mg/kg, iv; format: ADME, organism-based; method in brief: as §3
[10] = target: T2, Sodium channel protein type 9 subunit alpha; experiment: Binding affinity to inactivated state of human NaV1.7 channel by whole-cell patch clamp assay; method in brief: as §2
Target sequence in this assay (Q15858 whole entry, looked up): as above

Rattus norvegicus [11] = experiment: Analgesic activity in rat spinal nerve ligation neuropathic pain model assessed as reversal of allodynia at 30 mg/kg, po measured at 8 hrs relative to control; format: functional; method in brief: as §1
Rattus norvegicus [12] = experiment: Analgesic activity in rat spinal nerve ligation neuropathic pain model assessed as reversal of allodynia at 10 mg/kg, po measured at 8 hrs relative to control; format: functional; method in brief: as §1
[13] = Half life in Sprague-Dawley rat at 3 mg/kg, po and 1 mg/kg, iv; format: ADME, organism-based; settings: in vivo; method in brief: as §3
[14] = target: Prostaglandin G/H synthase 1 (Homo sapiens) (UniProt P23219); experiment: Binding affinity to COX1 (unknown origin) at 25 uM relative to control
Chain of Prostaglandin G/H synthase 1 (Homo sapiens) (P23219 whole entry): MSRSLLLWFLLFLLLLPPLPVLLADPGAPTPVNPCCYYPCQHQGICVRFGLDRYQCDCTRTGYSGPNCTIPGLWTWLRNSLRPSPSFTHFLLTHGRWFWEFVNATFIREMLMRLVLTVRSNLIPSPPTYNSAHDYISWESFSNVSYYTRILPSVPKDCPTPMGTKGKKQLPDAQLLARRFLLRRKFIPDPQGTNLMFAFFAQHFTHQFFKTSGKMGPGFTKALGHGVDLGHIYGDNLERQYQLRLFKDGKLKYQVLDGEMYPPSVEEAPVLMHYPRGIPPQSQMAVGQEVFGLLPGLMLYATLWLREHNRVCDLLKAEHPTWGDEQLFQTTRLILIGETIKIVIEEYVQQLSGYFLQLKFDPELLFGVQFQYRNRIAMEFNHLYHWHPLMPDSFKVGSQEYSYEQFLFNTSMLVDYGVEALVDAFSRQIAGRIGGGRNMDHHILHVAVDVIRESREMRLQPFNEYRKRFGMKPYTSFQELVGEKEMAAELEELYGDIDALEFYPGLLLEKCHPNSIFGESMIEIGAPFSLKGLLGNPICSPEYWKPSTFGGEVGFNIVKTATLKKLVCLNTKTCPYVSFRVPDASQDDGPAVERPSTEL

Rattus norvegicus [15] = experiment: Analgesic activity in rat spinal nerve ligation neuropathic pain model assessed as reversal of allodynia at 10 mg/kg, po measured at 2 hrs relative to control; format: functional; method in brief: as §1
Rattus norvegicus [16] = experiment: Analgesic activity in rat spinal nerve ligation neuropathic pain model assessed as reversal of allodynia at 3 mg/kg, po measured at 4 hrs relative to control; format: functional; method in brief: as §1
Rattus norvegicus [17] = experiment: Analgesic activity in rat spinal nerve ligation neuropathic pain model assessed as reversal of allodynia at 30 mg/kg, po measured at 4 hrs relative to control; format: functional; method in brief: as §1
Rattus norvegicus [18] = experiment: Analgesic activity in rat spinal nerve ligation neuropathic pain model assessed as reversal of allodynia at 30 mg/kg, po measured at 2 hrs relative to control; format: functional; method in brief: as §1
[19] = target: T2, Sodium channel protein type 9 subunit alpha; experiment: Inhibition of human NaV1.7 channel expressed in HEK293 cells by FRET assay; format: cell-based
Method in brief: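 HEK293 cells stably expressing human Nav1.7. Channel block was read in a functional membrane-potential assay based on FRET between two membrane-associated dyes; IC50 determined.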
Target sequence in this assay (Q15858 whole entry): as the sequence (Q15858 whole entry, looked up) above

Rattus norvegicus [20] = experiment: Dose normalized AUC in Sprague-Dawley rat at 3 mg/kg, po; format: ADME, organism-based; set-up: dose 3 mg/kg, route oral; settings: in vivo; method in brief: as §3
[21] = target: Sodium channel protein type 8 subunit alpha (Homo sapiens) (UniProt Q9UQD0); experiment: Binding affinity to inactivated state of NaV1.6 channel (unknown origin) by whole-cell patch clamp assay; method in brief: as §2
[22] = target: Kappa-type opioid receptor (Homo sapiens) (UniProt P41145); experiment: Binding affinity to kappa opioid receptor (unknown origin) at 25 uM relative to control
Chain of Kappa-type opioid receptor (Homo sapiens) (P41145 whole entry): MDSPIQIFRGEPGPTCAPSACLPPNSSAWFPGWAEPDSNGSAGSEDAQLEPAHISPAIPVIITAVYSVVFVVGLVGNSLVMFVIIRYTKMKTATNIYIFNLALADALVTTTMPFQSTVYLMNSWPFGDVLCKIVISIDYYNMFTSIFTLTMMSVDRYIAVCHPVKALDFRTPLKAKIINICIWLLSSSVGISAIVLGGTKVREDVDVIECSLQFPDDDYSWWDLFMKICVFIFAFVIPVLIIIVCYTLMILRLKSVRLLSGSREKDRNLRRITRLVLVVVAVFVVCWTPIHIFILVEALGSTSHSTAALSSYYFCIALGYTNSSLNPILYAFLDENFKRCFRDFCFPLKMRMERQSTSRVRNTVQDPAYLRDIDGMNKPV

Rattus norvegicus [23] = experiment: Analgesic activity in rat spinal nerve ligation neuropathic pain model assessed as reversal of allodynia at 3 mg/kg, po measured at 8 hrs relative to control; format: functional; method in brief: as §1
[24] = target: Sodium channel protein type 5 subunit alpha (Homo sapiens, UniProt Q14524); experiment: Binding affinity to resting state of human NaV1.5 channel by whole-cell patch clamp assay; settings: read-out: K

Activity [2]: < 50%
Activity [5]: < 50%
K [6]: 24 µM
bioavailability [7]: 100%
clearance [9]: 43 mL/min/kg
K [10]: 0.44 µM
half-life [13]: 1.9 h
Activity [14]: < 50%
IC50 [19]: 117 nM
AUC/dose (Rattus norvegicus [20]): 0.72 µM·h/mg/kg
K [21]: 3.88 µM
Activity [22]: < 50%
Structure (SMILES): O=C(N[C@H](Cc1ccccc1F)C(=O)N[C@@H]1CCc2c(F)c(F)cc(F)c2N(C2CC2)C1=O)C1CC1C(F)(F)F (stereo not given in full)
Activity (Rattus norvegicus [1]): 10%
inhibition at 2 h, 10 µM (hERG (KCNH2)): 26%
Activity (Rattus norvegicus [3]): Dose-dependent effect
Activity (Rattus norvegicus [4]): Non-toxic
Activity (Rattus norvegicus [8]): 4%
Activity (Rattus norvegicus [11]): 28%
Activity (Rattus norvegicus [12]): 20%
Activity (Rattus norvegicus [15]): 43%
Activity (Rattus norvegicus [16]): 18%
Activity (Rattus norvegicus [17]): 55%
Activity (Rattus norvegicus [18]): 62%
Activity (Rattus norvegicus [23]): 7%
Kd [24]: > 10000 nM

Source: ChEMBL document CHEMBL2390921, “A novel benzazepinone sodium channel blocker with oral efficacy in a rat model of neuropathic pain” (Bioorg Med Chem Lett, 2013)
